Laboratory results from ChEMBL document CHEMBL2203081 (Bioorg Med Chem Lett, 2012).
Activity calls are given as the source filed them. The rule behind the calls is not given here.

Key:
[1] = target: Dual specificity protein kinase CLK4 (Homo sapiens) (UniProt Q9HAZ1); experiment: Inhibition of CLK4 assessed as residual activity at 10 uM relative to control
Method in brief: (§1)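 Competition kinase-binding assay (KINOMEscan) across a non-redundant panel of 329 kinases beyond the radiometric panel; residual binding expressed relative to control.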

[2] = target: Cyclin-dependent kinase-like 2 (Homo sapiens) (UniProt Q92772); experiment: Inhibition of CDKL2 assessed as residual activity at 10 uM relative to control
Sequence of Cyclin-dependent kinase-like 2 (Homo sapiens) (Q92772 whole entry): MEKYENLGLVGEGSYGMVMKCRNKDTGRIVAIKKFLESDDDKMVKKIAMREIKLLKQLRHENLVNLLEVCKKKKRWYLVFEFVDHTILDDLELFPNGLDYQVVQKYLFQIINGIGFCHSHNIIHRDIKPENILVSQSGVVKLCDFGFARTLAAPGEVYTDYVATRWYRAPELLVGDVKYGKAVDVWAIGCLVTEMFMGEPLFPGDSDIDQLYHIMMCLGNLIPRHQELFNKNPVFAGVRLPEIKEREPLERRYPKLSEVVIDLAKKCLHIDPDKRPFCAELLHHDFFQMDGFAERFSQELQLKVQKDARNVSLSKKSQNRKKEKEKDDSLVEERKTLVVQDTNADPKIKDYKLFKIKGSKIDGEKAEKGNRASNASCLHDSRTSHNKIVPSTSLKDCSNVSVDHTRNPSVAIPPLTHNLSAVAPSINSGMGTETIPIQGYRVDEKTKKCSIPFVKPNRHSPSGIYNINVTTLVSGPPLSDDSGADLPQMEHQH

[3] = target: Cyclin-dependent kinase 11A (Homo sapiens) (UniProt Q9UQ88); experiment: Inhibition of CDC2L2 assessed as residual activity at 10 uM relative to control
[4] = target: Fibroblast growth factor receptor 1 (Homo sapiens) (UniProt P11362); experiment: Inhibition of FGF-R1 assessed as residual activity at 1 uM
Sequence of Fibroblast growth factor receptor 1 (Homo sapiens) (P11362 22-822 limits assumed): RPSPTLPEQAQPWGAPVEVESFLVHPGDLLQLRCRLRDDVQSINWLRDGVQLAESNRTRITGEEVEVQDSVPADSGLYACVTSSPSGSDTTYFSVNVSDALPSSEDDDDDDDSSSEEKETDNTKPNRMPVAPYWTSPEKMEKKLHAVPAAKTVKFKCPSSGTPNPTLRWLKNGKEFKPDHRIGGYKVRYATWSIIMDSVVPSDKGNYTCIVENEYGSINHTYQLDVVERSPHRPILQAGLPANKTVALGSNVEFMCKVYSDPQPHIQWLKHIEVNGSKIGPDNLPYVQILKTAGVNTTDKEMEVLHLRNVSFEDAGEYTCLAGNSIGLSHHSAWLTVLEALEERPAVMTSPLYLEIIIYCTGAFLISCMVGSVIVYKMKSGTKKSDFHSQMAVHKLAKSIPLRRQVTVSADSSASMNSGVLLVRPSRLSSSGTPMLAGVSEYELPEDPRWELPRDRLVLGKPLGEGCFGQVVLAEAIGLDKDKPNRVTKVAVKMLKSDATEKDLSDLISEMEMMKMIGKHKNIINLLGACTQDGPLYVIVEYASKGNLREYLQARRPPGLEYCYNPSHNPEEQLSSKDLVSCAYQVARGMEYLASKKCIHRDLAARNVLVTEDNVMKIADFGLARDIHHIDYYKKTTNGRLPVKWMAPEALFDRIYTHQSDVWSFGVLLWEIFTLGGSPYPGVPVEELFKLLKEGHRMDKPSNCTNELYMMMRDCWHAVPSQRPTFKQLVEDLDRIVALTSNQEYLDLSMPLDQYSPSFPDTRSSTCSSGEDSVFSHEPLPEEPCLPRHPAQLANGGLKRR
Method in brief: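 Radioactivity-based enzymatic activity assay of the named kinase, run as part of a 131-kinase specificity panel at the National Centre for Protein Kinase Profiling (Dundee). Residual activity was read at the stated single inhibitor concentration.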

[5] = target: Ephrin type-B receptor 4 (Homo sapiens) (UniProt P54760); experiment: Inhibition of EPH-B4 assessed as residual activity at 1 uM
Method in brief: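 Standard radioactivity-based enzymatic kinase assays on a 131-kinase panel run by the Dundee profiling service; residual kinase activity recorded.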

[6] = target: MAP/microtubule affinity-regulating kinase 3 (Homo sapiens) (UniProt P27448); experiment: Inhibition of MARK3 assessed as residual activity at 10 uM relative to control
Sequence of MAP/microtubule affinity-regulating kinase 3 (Homo sapiens) (P27448 whole entry, looked up, the tested form may be a part): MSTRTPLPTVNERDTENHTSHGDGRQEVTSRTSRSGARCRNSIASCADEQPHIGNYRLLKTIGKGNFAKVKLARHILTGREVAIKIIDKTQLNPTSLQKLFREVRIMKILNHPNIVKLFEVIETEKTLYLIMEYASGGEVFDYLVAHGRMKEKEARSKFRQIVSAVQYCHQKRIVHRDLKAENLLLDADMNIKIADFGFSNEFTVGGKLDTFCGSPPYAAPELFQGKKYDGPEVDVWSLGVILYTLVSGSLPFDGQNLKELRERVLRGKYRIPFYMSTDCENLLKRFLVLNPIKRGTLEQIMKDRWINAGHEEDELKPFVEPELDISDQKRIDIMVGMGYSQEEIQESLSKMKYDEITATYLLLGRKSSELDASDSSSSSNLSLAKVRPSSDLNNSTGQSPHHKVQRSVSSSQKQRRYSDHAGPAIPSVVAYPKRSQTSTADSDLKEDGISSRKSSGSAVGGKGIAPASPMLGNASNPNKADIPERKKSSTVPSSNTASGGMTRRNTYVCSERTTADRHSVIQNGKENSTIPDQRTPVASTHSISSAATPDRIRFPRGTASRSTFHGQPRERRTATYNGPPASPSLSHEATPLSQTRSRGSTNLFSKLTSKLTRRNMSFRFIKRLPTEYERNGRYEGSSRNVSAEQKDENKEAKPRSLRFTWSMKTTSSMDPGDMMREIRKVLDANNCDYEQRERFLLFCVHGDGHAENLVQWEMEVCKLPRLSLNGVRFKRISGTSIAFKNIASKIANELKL

[7] = target: Ribosomal protein S6 kinase alpha-6 (Homo sapiens) (UniProt Q9UK32); experiment: Inhibition of RSK4 N-terminal domain 1 assessed as residual activity at 10 uM relative to control
[8] = target: Atypical kinase COQ8B, mitochondrial (Homo sapiens) (UniProt Q96D53); experiment: Inhibition of ADCK4 assessed as residual activity at 10 uM relative to control
[9] = target: Phosphatidylinositol 4-phosphate 5-kinase type-1 alpha (Homo sapiens) (UniProt Q99755); experiment: Inhibition of PIP5K1A assessed as residual activity at 10 uM relative to control
Mus musculus [10] = experiment: Inhibition of LRRK2 in mouse assessed as inhibition of Ser935 autophosphorylation in kidney at 100 mg/kg, ip by immunoblot method; assay type: functional, organism-based; set-up: dose 100 mg/kg
Brain = experiment: AUClast in Swiss albino mouse brain at 1 mg/kg, iv; assay type: ADME, organism-based; set-up: dose 1 mg/kg, route intravenous, time 0 - last; details: in vivo
Method in brief: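 Male Swiss Albino mice, single dose given intravenously (1 mg/kg) or orally (10 mg/kg). Drug measured in plasma and brain, with AUClast taken for each. The brain/plasma ratio is based on AUClast, and oral bioavailability is derived from the IV and PO plasma data.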

[11] = target: Calcium/calmodulin-dependent protein kinase kinase 2 (Homo sapiens) (UniProt Q96RR4); experiment: Inhibition of CAMKKb assessed as residual activity at 1 uM
Sequence of Calcium/calmodulin-dependent protein kinase kinase 2 (Homo sapiens) (Q96RR4 2-588 limits assumed): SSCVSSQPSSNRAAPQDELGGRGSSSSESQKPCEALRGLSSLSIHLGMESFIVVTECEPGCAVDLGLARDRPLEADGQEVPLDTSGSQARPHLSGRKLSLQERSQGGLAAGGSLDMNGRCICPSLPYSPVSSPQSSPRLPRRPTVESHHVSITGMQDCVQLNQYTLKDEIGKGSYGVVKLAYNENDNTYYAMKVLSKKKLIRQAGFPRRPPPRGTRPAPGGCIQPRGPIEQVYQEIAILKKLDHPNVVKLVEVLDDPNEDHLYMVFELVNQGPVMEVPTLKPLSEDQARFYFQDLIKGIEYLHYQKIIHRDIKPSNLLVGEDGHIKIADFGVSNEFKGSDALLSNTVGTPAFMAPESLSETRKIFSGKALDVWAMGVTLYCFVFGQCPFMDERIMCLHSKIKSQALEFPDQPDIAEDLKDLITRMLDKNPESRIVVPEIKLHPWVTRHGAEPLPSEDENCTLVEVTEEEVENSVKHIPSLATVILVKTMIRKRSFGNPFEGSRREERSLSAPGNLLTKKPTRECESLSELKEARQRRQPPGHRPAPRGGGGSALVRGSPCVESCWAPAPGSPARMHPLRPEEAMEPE

[12] = target: T1, Serine/threonine-protein kinase STK11 (Homo sapiens) (UniProt Q15831); experiment: Inhibition of LKB1 assessed as residual activity at 10 uM
T1 sequence (whole entry): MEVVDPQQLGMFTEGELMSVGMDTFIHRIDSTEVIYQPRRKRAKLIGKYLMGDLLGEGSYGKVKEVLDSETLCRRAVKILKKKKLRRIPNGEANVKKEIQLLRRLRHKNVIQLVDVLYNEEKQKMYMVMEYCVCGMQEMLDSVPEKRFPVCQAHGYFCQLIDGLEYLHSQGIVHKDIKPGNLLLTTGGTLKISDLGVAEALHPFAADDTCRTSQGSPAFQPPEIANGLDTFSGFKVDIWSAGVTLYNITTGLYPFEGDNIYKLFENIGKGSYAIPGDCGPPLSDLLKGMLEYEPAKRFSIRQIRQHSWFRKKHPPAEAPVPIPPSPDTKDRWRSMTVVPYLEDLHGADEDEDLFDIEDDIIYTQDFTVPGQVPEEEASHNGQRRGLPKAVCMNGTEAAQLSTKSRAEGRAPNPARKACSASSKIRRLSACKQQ

[13] = test system: Epidermal growth factor receptor (Homo sapiens), P00533 [T790M]; experiment: Inhibition of EGFR T790M mutant assessed as residual activity at 10 uM relative to control; assay type: protein assay; method in brief: as §1
Mus musculus [14] = experiment: Oral bioavailability in Swiss albino mouse at 10 mg/kg; assay type: ADME, organism-based; details: in vivo
[15] = target: SRSF protein kinase 1 (Homo sapiens) (UniProt Q96SB4); experiment: Inhibition of SRPK1 assessed as residual activity at 1 uM
[16] = target: Phosphorylase b kinase gamma catalytic chain, skeletal muscle/heart isoform (Homo sapiens) (UniProt Q16816); experiment: Inhibition of PHKG1 assessed as residual activity at 10 uM relative to control
[17] = target: Cyclin-dependent kinase 17 (Homo sapiens) (UniProt Q00537); experiment: Inhibition of PCTK2 assessed as residual activity at 10 uM relative to control
[18] = target: Myosin light chain kinase family member 4 (Homo sapiens) (UniProt Q86YV6); experiment: Inhibition of MYLK4 assessed as residual activity at 10 uM relative to control
[19] = target: Myosin light chain kinase, smooth muscle (Homo sapiens) (UniProt Q15746); experiment: Inhibition of MYLK assessed as residual activity at 10 uM relative to control
Sequence of Myosin light chain kinase, smooth muscle (Homo sapiens) (Q15746 whole entry): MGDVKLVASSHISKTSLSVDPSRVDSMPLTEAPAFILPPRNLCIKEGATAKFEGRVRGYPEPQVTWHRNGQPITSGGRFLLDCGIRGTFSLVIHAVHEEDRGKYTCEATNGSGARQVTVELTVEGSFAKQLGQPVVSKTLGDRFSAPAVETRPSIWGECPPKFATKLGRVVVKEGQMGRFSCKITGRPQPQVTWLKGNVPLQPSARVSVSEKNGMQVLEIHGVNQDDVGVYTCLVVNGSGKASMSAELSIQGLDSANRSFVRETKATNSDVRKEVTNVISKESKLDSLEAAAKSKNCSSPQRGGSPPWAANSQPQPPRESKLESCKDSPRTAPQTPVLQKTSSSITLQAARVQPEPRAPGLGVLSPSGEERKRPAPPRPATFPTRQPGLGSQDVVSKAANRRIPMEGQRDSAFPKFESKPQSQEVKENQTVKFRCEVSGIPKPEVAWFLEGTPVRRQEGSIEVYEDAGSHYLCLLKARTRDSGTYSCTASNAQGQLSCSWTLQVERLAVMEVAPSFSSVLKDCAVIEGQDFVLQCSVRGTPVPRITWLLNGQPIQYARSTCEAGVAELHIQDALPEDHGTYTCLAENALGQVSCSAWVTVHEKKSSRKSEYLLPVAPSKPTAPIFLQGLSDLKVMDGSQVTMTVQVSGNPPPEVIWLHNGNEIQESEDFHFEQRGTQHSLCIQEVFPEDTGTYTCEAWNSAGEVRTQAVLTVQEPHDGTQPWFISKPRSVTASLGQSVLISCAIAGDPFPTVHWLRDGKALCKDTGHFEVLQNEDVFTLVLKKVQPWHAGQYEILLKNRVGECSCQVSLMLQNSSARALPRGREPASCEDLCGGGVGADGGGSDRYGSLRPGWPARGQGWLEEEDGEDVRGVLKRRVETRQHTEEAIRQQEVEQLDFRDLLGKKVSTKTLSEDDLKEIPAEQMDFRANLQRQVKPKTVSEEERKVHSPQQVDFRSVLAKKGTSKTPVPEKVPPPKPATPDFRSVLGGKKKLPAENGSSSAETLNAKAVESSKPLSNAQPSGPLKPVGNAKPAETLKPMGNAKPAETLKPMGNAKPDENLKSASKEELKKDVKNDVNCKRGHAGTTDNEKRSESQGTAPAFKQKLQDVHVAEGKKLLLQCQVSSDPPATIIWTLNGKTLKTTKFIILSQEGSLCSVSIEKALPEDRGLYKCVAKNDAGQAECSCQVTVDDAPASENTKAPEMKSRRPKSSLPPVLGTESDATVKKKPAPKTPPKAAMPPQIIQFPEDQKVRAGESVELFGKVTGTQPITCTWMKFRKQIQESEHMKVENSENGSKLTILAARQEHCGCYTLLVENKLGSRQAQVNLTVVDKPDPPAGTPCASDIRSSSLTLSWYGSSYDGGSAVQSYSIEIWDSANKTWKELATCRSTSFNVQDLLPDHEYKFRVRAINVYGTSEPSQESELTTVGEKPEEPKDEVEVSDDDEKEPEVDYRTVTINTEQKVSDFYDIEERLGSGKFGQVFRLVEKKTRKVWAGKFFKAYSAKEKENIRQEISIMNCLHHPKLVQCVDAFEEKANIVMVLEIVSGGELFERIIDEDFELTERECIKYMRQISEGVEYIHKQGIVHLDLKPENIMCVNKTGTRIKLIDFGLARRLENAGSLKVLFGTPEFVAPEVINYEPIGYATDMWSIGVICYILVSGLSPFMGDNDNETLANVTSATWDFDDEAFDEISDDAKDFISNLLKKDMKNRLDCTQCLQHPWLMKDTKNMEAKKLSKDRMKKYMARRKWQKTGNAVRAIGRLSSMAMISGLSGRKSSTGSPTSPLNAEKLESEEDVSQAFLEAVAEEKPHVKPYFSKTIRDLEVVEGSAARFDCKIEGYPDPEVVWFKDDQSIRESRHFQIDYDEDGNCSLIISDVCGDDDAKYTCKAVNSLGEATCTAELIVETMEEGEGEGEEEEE

[20] = target: Serine/threonine-protein kinase 3 (Homo sapiens) (UniProt Q13188); experiment: Inhibition of MST2 assessed as residual activity at 10 uM relative to control
[21] = target: Serine/threonine-protein kinase 24 (Homo sapiens) (UniProt Q9Y6E0); experiment: Inhibition of MST3 assessed as residual activity at 10 uM relative to control
[22] = target: Macrophage-stimulating protein receptor (Homo sapiens) (UniProt Q04912); experiment: Inhibition of MST1R assessed as residual activity at 10 uM relative to control
[23] = target: MAP kinase-interacting serine/threonine-protein kinase 2 (Homo sapiens) (UniProt Q9HBH9); experiment: Inhibition of MKNK2 assessed as residual activity at 10 uM relative to control
[24] = target: Serine/threonine-protein kinase 17B (Homo sapiens) (UniProt O94768); experiment: Inhibition of DRAK2 assessed as residual activity at 10 uM relative to control
Method in brief: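 Radioactivity-based enzymatic assay of kinase activity, run as part of a 131-kinase profiling panel at the National Centre for Protein Kinase Profiling, Dundee.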

Sequence of Dual specificity protein kinase CLK4 (Homo sapiens) (Q9HAZ1 whole entry, looked up): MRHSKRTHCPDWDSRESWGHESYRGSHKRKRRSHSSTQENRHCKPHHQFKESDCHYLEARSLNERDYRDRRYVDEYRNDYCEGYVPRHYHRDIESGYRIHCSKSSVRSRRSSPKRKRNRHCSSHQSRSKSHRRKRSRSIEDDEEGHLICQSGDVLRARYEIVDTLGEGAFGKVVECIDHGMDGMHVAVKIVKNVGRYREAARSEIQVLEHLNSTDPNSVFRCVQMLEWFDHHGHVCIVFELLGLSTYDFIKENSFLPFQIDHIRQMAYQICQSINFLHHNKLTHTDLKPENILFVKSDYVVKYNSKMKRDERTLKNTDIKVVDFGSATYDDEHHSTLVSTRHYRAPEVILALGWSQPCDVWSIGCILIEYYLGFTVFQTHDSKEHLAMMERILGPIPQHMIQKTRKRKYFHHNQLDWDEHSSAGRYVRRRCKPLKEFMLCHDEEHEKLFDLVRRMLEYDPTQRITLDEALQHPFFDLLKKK

Compound `O=C(Nc1cccnc1)c1cc(-c2ccnc(F)c2)ccc1OCc1ccccc1` has an Activity [1] of 46%, an Activity [2] of 77% and an Activity [3] of 63%. The Activity [4] was 110%, the Activity [5] was 118% and the Activity [6] was 50%. For the same compound, the Activity [7] was 71%, the Activity [8] was 26% and the Activity [9] was 73%. For the same compound, the inhibition (Mus musculus [10]) was “Active”, the AUClast (Brain) was 708.7 ng·h/mL and the Activity [11] was 71%. For the same compound, the Activity [12] was 105%, the Activity [13] was 40% and the F (Mus musculus [14]) was 12.2%. It also gave an Activity [15] of 61%, an Activity [16] of 80% and an Activity [17] of 75%. The Activity [18] was 80%, the Activity [19] was 27% and the Activity [20] was 23%. It also gave an Activity [21] of 63%, an Activity [22] of 17% and an Activity [23] of 52%. The Activity [24] was 72%.
